Laboratory results from the RNAGym collection of RNA variant scans (doi:10.1002/anie.201605470).

B1: Osa-1-4 twister ribozyme (parent)
chain: CCGCCUAACACUGCCAAUGCCGGUCCCAAGCCCGGAUAAAAGUGGAGGGGGCGG

Variants of: B1
Test: self-cleavage, relative activity (ratio to wild type); higher = more cleavage; co-transcriptional
Procedure, shortened: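 In vitro transcription at 37 °C for 2 h allowed the twister ribozyme to cleave itself as it was made. Its 54-nucleotide Oryza sativa template had been synthesised with 97 % wild-type base and 1 % of each other base at the 48 positions downstream of the cleavage site. A template-switching oligonucleotide was used for reverse transcription, followed by PCR amplification and deep sequencing. Whether reads carried upstream sequence set the cleavage status, and relative activity is the fraction cleaved normalised to wild type.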
Work on CCGCCUAACACUGCUAUUGCCGGUCCCAAGCCCGGAUAAAAGUGGAGGGGGCGG [A17U C15U] yielded a self-cleavage of 0.64.
CCGCCUAACACUGCAAUUGCCGGUCCCAAGCCCGGAUAAAAGUGGAGGGGGCGG [A17U C15A] showed a self-cleavage of 0.62.
With CCGCCUAACACUGCGAUUGCCGGUCCCAAGCCCGGAUAAAAGUGGAGGGGGCGG [A17U C15G] the self-cleavage was 0.54.
CCGCCUAACACUGCCAUUGCCGGUCCCAAACCCGGAUAAAAGUGGAGGGGGCGG [A17U G30A] gave a self-cleavage of 0.05.
Variant CCGCCUAACACUGCCAUUGCCGGUCCCAACCCCGGAUAAAAGUGGAGGGGGCGG [A17U G30C] has a self-cleavage of 0.06.
Work on CCGCCUAACACUGCCAUUGCCGGUCCCAAUCCCGGAUAAAAGUGGAGGGGGCGG [A17U G30U] yielded a self-cleavage of 0.04.
Work on CCGCCUAACACUGCCAUUGCCGGUCCCAAGCCCGGAUAAAAUUGGAGGGGGCGG [A17U G42U] yielded a self-cleavage of 0.56.
For CCGCCUAACACUGCCAUUGCCGGUCCCAAGCCCGGAUAAAAAUGGAGGGGGCGG [A17U G42A], the self-cleavage was 0.17.
Work on CCGCCUAACACUGCCAUUGCCGGUCCCAAGCCCGGAUAAAACUGGAGGGGGCGG [A17U G42C] yielded a self-cleavage of 0.29.
Work on CCGCCUAACACUGCCAUUGCCGGUCCCAAGCCCGGAUAAAAGUAGAGGGGGCGG [A17U G44A] yielded a self-cleavage of 1.
With CCGCCUAACACUGCCAUUGCCGGUCCCAAGCCCGGAUAAAAGUUGAGGGGGCGG [A17U G44U] the self-cleavage was 0.94.
With CCGCCUAACACUGCCAUUGCCGGUCCCAAGCCCGGAUAAAAGUCGAGGGGGCGG [A17U G44C] the self-cleavage was 0.98.
CCGCCUAACACUGGCAUUGCCGGUCCCAAGCCCGGAUAAAAGUGGAGGGGGCGG [A17U C14G] showed a self-cleavage of 0.25.
CCGCCUAACACUGUCAUUGCCGGUCCCAAGCCCGGAUAAAAGUGGAGGGGGCGG [A17U C14U] showed a self-cleavage of 0.79.
With CCGCCUAACACUGACAUUGCCGGUCCCAAGCCCGGAUAAAAGUGGAGGGGGCGG [A17U C14A] the self-cleavage was 0.18.
With CCGCCUAACACUGCCAUUGCCGGUCCCAAGCCCGGAUAAAAGUGCAGGGGGCGG [A17U G45C] the self-cleavage was 0.06.
CCGCCUAACACUGCCAUUGCCGGUCCCAAGCCCGGAUAAAAGUGUAGGGGGCGG [A17U G45U] showed a self-cleavage of 0.18.
In the case of CCGCCUAACACUGCCAUUGCCGGUCCCAAGCCCGGAUAAAAGUGAAGGGGGCGG [A17U G45A], the self-cleavage is reported as 0.54.
CCGCCUAACACUGCCAUUGCCGGUCCCAAGCCCGGAUAGAAGUGGAGGGGGCGG [A17U A39G] gave a self-cleavage of 1.03.
In the case of CCGCCUAACACUGCCAUUGCCGGUCCCAAGCCCGGAUACAAGUGGAGGGGGCGG [A17U A39C], the self-cleavage is reported as 0.98.
With CCGCCUAACACUGCCAUUGCCGGUCCCAAGCCCGGAUAUAAGUGGAGGGGGCGG [A17U A39U] the self-cleavage was 1.03.
With CCGCCUAACACUGCCAUUGCCGGUCCCAUGCCCGGAUAAAAGUGGAGGGGGCGG [A17U A29U] the self-cleavage was 0.19.
CCGCCUAACACUGCCAUUGCCGGUCCCACGCCCGGAUAAAAGUGGAGGGGGCGG [A17U A29C] showed a self-cleavage of 0.05.
With CCGCCUAACACUGCCAUUGCCGGUCCCAGGCCCGGAUAAAAGUGGAGGGGGCGG [A17U A29G] the self-cleavage was 0.35.
Work on CCGCCUAACACUGCCAUUGCCGGUCCCAAGCCCGGAUAAAAGUGGCGGGGGCGG [A17U A46C] yielded a self-cleavage of 0.04.
CCGCCUAACACUGCCAUUGCCGGUCCCAAGCCCGGAUAAAAGUGGGGGGGGCGG [A17U A46G] showed a self-cleavage of 0.09.
For CCGCCUAACACUGCCAUUGCCGGUCCCAAGCCCGGAUAAAAGUGGUGGGGGCGG [A17U A46U], the self-cleavage was 0.1.
For CCGCCUAACACUGCCAUUGUCGGUCCCAAGCCCGGAUAAAAGUGGAGGGGGCGG [A17U C20U], the self-cleavage was 0.95.
Work on CCGCCUAACACUGCCAUUGACGGUCCCAAGCCCGGAUAAAAGUGGAGGGGGCGG [A17U C20A] yielded a self-cleavage of 0.85.
Work on CCGCCUAACACUGCCAUUGGCGGUCCCAAGCCCGGAUAAAAGUGGAGGGGGCGG [A17U C20G] yielded a self-cleavage of 0.23.
Variant CCGCCUAACACUGCCAUUGCCGUUCCCAAGCCCGGAUAAAAGUGGAGGGGGCGG [A17U G23U] has a self-cleavage of 0.13.
Variant CCGCCUAACACUGCCAUUGCCGCUCCCAAGCCCGGAUAAAAGUGGAGGGGGCGG [A17U G23C] has a self-cleavage of 0.06.
In the case of CCGCCUAACACUGCCAUUGCCGAUCCCAAGCCCGGAUAAAAGUGGAGGGGGCGG [A17U G23A], the self-cleavage is reported as 0.56.
Work on CCGCCUAACACUGCCAUUGCCGGUCGCAAGCCCGGAUAAAAGUGGAGGGGGCGG [A17U C26G] yielded a self-cleavage of 0.09.
In the case of CCGCCUAACACUGCCAUUGCCGGUCUCAAGCCCGGAUAAAAGUGGAGGGGGCGG [A17U C26U], the self-cleavage is reported as 1.
In the case of CCGCCUAACACUGCCAUUGCCGGUCACAAGCCCGGAUAAAAGUGGAGGGGGCGG [A17U C26A], the self-cleavage is reported as 0.06.
In the case of CCGCCUAAAACUGCCAUUGCCGGUCCCAAGCCCGGAUAAAAGUGGAGGGGGCGG [A17U C9A], the self-cleavage is reported as 0.41.
Variant CCGCCUAAGACUGCCAUUGCCGGUCCCAAGCCCGGAUAAAAGUGGAGGGGGCGG [A17U C9G] has a self-cleavage of 0.8.
CCGCCUAAUACUGCCAUUGCCGGUCCCAAGCCCGGAUAAAAGUGGAGGGGGCGG [A17U C9U] gave a self-cleavage of 0.81.
In the case of CCGCCUAACACUGCCAUUGCCGGUCCCAAGCCCGGGUAAAAGUGGAGGGGGCGG [A17U A36G], the self-cleavage is reported as 1.05.
CCGCCUAACACUGCCAUUGCCGGUCCCAAGCCCGGCUAAAAGUGGAGGGGGCGG [A17U A36C] gave a self-cleavage of 0.79.
For CCGCCUAACACUGCCAUUGCCGGUCCCAAGCCCGGUUAAAAGUGGAGGGGGCGG [A17U A36U], the self-cleavage was 1.04.
With CCGCCUAACACUGCCAUUGCCGGUCCCAAGCCCGGAUAAAUGUGGAGGGGGCGG [A17U A41U] the self-cleavage was 0.96.
For CCGCCUAACACUGCCAUUGCCGGUCCCAAGCCCGGAUAAAGGUGGAGGGGGCGG [A17U A41G], the self-cleavage was 0.9.
Work on CCGCCUAACACUGCCAUUGCCGGUCCCAAGCCCGGAUAAACGUGGAGGGGGCGG [A17U A41C] yielded a self-cleavage of 0.98.
For CCGCCUAACACUGCCAUUGCCCGUCCCAAGCCCGGAUAAAAGUGGAGGGGGCGG [A17U G22C], the self-cleavage was 0.11.
Variant CCGCCUAACACUGCCAUUGCCAGUCCCAAGCCCGGAUAAAAGUGGAGGGGGCGG [A17U G22A] has a self-cleavage of 1.04.
Work on CCGCCUAACACUGCCAUUGCCUGUCCCAAGCCCGGAUAAAAGUGGAGGGGGCGG [A17U G22U] yielded a self-cleavage of 0.63.
